From ChEMBL document CHEMBL4043093, “2-Oxo-3, 4-dihydropyrimido[4, 5-d]pyrimidinyl derivatives as new irreversible pan fibroblast growth factor receptor (FGFR) inhibitors” (Eur J Med Chem, 2017)

Assays:
[1] = molecular target: Ribosomal protein S6 kinase alpha-1 (Homo sapiens) (UniProt Q15418); experiment: Inhibition of wild-type human partial length N-terminal RSK1 Kinase domain 1 (M1 to E388 residues) expressed in Escherichia coli BL21 assessed as residual activity at 1000 nM after 30 mins by Kinomescan method relative to control
[2] = molecular target: STE20/SPS1-related proline-alanine-rich protein kinase (Homo sapiens) (UniProt Q9UEW8); experiment: Inhibition of wild-type human partial length STK39 (P43 to I357 residues) expressed in HEK293 cells assessed as residual activity at 1000 nM after 30 mins by Kinomescan method relative to control; assay type: cell-based
[3] = molecular target: Cyclin-dependent kinase 13 (Homo sapiens) (UniProt Q14004); experiment: Inhibition of wild-type human partial length CDC2L5 (H675 to S1054 residues) expressed in HEK293 cells assessed as residual activity at 1000 nM after 30 mins by Kinomescan method relative to control; assay type: cell-based
[4] = molecular target: LIM domain kinase 2 (Homo sapiens) (UniProt P53671); experiment: Inhibition of wild-type human full length LIMK2 (M1 to P638 residues) expressed in Escherichia coli BL21 assessed as residual activity at 1000 nM after 30 mins by Kinomescan method relative to control
LIM domain kinase 2 (Homo sapiens), sequence (P53671 whole entry, looked up, the tested form may be a part): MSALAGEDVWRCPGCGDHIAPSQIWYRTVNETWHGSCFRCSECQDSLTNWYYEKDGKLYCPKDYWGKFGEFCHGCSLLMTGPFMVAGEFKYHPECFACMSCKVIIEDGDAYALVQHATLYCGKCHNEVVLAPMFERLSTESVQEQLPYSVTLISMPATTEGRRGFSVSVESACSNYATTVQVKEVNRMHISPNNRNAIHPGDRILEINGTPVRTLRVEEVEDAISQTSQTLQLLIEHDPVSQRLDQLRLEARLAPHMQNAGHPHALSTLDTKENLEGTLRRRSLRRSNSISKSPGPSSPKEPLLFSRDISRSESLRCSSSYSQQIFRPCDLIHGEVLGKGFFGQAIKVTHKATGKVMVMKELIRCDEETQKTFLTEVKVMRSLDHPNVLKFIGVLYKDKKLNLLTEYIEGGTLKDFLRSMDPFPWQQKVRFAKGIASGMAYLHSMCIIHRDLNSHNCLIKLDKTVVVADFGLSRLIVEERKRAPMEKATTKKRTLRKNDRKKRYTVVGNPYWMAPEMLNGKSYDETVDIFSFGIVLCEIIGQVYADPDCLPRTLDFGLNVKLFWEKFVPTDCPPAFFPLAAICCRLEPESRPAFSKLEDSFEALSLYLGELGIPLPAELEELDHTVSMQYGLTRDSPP
Method in brief: (§1)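 Single-concentration screen at 1 µM across a 456-kinase KINOMEscan panel. The read-out is Percent Control for each kinase.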

[5] = molecular target: Protein kinase C epsilon type (Homo sapiens) (UniProt Q02156); experiment: Inhibition of wild-type human partial length PRKCE (A378 to P737 residues) expressed in HEK293 cells assessed as residual activity at 1000 nM after 30 mins by Kinomescan method relative to control; assay type: cell-based
[6] = system: Tyrosine-protein kinase ABL1 (Homo sapiens), P00519 [T315I]; experiment: Inhibition of human non-phosphorylated ABL1 T315I mutant (S229 to K512 residues) expressed in HEK293 cells assessed as residual activity at 1000 nM after 30 mins by Kinomescan method relative to control; assay type: cell-based
Method in brief: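 KINOMEscan binding panel of 456 kinases, with the test compound at a single concentration of 1 µM. Read-out is Percent Control.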

[7] = molecular target: Dual specificity protein kinase CLK2 (Homo sapiens) (UniProt P49760); experiment: Inhibition of wild-type human partial length CLK2 (D144 to R498 residues) expressed in Escherichia coli BL21 assessed as residual activity at 1000 nM after 30 mins by Kinomescan method relative to control
Dual specificity protein kinase CLK2 (Homo sapiens), sequence (P49760 whole entry, looked up, the tested form may be a part): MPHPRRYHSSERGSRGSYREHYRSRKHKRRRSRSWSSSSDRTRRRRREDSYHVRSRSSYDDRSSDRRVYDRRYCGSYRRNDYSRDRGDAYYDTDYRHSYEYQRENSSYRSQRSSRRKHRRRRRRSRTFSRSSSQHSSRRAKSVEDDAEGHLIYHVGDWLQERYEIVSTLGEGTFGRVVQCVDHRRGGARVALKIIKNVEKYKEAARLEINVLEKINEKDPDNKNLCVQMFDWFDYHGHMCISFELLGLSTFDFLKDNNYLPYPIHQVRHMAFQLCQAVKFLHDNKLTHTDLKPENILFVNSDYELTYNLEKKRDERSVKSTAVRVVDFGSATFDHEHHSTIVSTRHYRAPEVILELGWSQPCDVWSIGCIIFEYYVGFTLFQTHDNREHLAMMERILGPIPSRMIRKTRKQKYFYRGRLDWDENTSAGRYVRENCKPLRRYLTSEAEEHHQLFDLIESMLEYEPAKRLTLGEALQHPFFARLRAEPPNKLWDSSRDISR

[8] = molecular target: Mitogen-activated protein kinase kinase kinase 1 (Homo sapiens) (UniProt Q13233); experiment: Inhibition of wild-type human partial length MAP3K1 (L1202 to W1512 residues) expressed in HEK293 cells assessed as residual activity at 1000 nM after 30 mins by Kinomescan method relative to control; assay type: cell-based
[9] = molecular target: Serine/threonine-protein kinase 32C (Homo sapiens) (UniProt Q86UX6); experiment: Inhibition of wild-type human partial length YANK3 (M68 to G486 residues) expressed in Escherichia coli BL21 assessed as residual activity at 1000 nM after 30 mins by Kinomescan method relative to control
Serine/threonine-protein kinase 32C (Homo sapiens), sequence (Q86UX6 whole entry, the tested form may be a part, canonical isoform): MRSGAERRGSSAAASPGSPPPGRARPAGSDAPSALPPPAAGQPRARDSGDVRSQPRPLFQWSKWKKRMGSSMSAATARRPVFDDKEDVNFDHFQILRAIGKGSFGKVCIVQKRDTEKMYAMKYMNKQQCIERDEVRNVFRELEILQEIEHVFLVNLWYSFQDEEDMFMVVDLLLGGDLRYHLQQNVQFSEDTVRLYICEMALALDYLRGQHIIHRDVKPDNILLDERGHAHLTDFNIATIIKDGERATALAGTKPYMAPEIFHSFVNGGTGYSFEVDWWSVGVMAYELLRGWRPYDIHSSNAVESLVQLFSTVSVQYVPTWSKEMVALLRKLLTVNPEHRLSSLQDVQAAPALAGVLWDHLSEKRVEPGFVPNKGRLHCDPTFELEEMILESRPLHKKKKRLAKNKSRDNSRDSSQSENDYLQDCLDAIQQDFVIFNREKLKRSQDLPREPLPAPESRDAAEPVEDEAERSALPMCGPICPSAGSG

[10] = molecular target: Phosphorylase b kinase gamma catalytic chain, liver/testis isoform (Homo sapiens) (UniProt P15735); experiment: Inhibition of wild-type human partial length PHKG2 (M1 to W300 residues) expressed in Escherichia coli BL21 assessed as residual activity at 1000 nM after 30 mins by Kinomescan method relative to control
[11] = molecular target: Rho-associated protein kinase 1 (Homo sapiens) (UniProt Q13464); experiment: Inhibition of wild-type human partial length ROCK1 (M1 to R415 residues) expressed in HEK293 cells assessed as residual activity at 1000 nM after 30 mins by Kinomescan method relative to control; assay type: cell-based
[12] = molecular target: Testis-specific serine/threonine-protein kinase 1 (Homo sapiens) (UniProt Q9BXA7); experiment: Inhibition of wild-type human full length TSSK1B (M1 to Q367 residues) expressed in Escherichia coli BL21 assessed as residual activity at 1000 nM after 30 mins by Kinomescan method relative to control
Testis-specific serine/threonine-protein kinase 1 (Homo sapiens), sequence (Q9BXA7 whole entry, the tested form may be a part): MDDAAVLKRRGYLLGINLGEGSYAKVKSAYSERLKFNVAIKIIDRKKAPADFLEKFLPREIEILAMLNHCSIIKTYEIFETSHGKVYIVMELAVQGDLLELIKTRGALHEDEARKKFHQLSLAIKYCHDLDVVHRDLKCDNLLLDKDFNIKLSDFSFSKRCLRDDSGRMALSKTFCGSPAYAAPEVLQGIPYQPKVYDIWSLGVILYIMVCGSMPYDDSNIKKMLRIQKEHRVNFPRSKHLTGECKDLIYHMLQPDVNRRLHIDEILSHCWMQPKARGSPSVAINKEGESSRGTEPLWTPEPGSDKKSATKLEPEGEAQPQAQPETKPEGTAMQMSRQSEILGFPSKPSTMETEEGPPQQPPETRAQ

[13] = molecular target: Serine/threonine-protein kinase 17B (Homo sapiens) (UniProt O94768); experiment: Inhibition of wild-type human full length DRAK2 (M1 to C372 residues) expressed in Escherichia coli BL21 assessed as residual activity at 1000 nM after 30 mins by Kinomescan method relative to control; method in brief: as §1
Serine/threonine-protein kinase 17B (Homo sapiens), sequence (O94768 whole entry, the tested form may be a part): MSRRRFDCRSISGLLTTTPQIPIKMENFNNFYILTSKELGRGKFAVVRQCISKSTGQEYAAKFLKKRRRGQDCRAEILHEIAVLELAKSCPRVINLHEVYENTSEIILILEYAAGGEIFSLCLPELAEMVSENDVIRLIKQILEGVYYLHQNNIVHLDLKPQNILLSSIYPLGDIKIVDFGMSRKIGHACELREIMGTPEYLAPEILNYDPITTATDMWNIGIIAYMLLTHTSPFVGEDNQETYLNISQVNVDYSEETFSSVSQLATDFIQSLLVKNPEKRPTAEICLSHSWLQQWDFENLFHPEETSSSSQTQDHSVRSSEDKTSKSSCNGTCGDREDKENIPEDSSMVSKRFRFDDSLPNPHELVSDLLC

[14] = molecular target: Receptor-interacting serine/threonine-protein kinase 1 (Homo sapiens) (UniProt Q13546); experiment: Inhibition of wild-type human partial length RIPK1 (M1 to K305 residues) expressed in Escherichia coli BL21 assessed as residual activity at 1000 nM after 30 mins by Kinomescan method relative to control
[15] = molecular target: Receptor-type tyrosine-protein kinase FLT3 (Homo sapiens) (UniProt P36888); experiment: Inhibition of wild-type human partial length FLT3 (V592 to Y969 residues) expressed in Escherichia coli BL21 assessed as residual activity at 1000 nM after 30 mins by Kinomescan method relative to control
[16] = molecular target: Tyrosine-protein kinase CSK (Homo sapiens) (UniProt P41240); experiment: Inhibition of wild-type human full length CSK (M1 to L450 residues) expressed in Escherichia coli BL21 assessed as residual activity at 1000 nM after 30 mins by Kinomescan method relative to control
Tyrosine-protein kinase CSK (Homo sapiens), sequence (P41240 2-450 limits assumed): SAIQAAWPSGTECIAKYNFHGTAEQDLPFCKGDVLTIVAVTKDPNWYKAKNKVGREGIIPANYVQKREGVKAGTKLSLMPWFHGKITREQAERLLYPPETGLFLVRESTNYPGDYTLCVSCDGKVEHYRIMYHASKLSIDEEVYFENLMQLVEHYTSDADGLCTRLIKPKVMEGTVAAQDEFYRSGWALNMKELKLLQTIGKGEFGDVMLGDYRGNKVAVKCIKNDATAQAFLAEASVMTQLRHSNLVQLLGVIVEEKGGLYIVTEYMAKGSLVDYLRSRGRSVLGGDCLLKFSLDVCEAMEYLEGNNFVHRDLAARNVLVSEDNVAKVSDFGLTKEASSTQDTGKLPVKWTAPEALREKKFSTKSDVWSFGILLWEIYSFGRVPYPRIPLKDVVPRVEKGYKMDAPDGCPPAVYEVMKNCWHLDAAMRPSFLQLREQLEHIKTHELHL
Method in brief: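 Single-point screen at a fixed 1 µM, run within a 456-kinase DiscoveRx KINOMEscan panel. Each kinase's read-out is Percent Control, i.e. signal relative to a control without compound. Hits were scored by a Percent Control < 35 cut-off, and an S(35) selectivity score was calculated across the non-mutant kinases.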

[17] = molecular target: Protein-tyrosine kinase 6 (Homo sapiens) (UniProt Q13882); experiment: Inhibition of wild-type human partial length BRK (L166 to T451 residues) expressed in Escherichia coli BL21 assessed as residual activity at 1000 nM after 30 mins by Kinomescan method relative to control
Protein-tyrosine kinase 6 (Homo sapiens), sequence (Q13882 whole entry, looked up, the tested form may be a part): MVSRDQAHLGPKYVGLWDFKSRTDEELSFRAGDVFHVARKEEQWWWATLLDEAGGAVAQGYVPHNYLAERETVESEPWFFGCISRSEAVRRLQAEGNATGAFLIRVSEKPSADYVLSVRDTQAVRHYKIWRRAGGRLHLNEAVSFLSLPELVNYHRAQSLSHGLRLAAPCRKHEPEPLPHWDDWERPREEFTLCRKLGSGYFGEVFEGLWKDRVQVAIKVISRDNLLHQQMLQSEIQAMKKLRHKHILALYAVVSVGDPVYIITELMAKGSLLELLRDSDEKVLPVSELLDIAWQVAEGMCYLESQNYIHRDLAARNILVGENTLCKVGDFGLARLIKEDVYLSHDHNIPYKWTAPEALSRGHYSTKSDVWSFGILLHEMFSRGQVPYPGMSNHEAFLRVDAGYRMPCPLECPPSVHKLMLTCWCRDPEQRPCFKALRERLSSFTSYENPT

[18] = molecular target: Serine/threonine-protein kinase VRK2 (Homo sapiens) (UniProt Q86Y07); experiment: Inhibition of wild-type human partial length VRK2 (M1 to T336 residues) expressed in HEK293 cells assessed as residual activity at 1000 nM after 30 mins by Kinomescan method relative to control; assay type: cell-based
Serine/threonine-protein kinase VRK2 (Homo sapiens), sequence (Q86Y07 whole entry, the tested form may be a part): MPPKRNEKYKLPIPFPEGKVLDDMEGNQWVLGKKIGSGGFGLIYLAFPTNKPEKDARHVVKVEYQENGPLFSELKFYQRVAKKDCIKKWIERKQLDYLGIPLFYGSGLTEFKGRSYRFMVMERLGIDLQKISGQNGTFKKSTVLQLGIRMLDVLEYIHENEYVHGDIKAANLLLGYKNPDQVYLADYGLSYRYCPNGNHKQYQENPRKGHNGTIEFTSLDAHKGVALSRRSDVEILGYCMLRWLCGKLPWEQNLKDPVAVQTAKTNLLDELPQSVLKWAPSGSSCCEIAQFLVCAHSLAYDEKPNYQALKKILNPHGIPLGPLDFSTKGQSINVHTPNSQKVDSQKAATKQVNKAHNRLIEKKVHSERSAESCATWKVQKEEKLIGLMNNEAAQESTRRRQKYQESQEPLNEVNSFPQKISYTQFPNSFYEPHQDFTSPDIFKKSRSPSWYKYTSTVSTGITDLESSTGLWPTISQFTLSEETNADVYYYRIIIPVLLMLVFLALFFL

[19] = molecular target: Mitogen-activated protein kinase 8 (Homo sapiens) (UniProt P45983); experiment: Inhibition of wild-type human full length JNK1 (M1 to Q384 residues) expressed in HEK293 cells assessed as residual activity at 1000 nM after 30 mins by Kinomescan method relative to control; assay type: cell-based; method in brief: as §1
Mitogen-activated protein kinase 8 (Homo sapiens), sequence (P45983 whole entry, the tested form may be a part): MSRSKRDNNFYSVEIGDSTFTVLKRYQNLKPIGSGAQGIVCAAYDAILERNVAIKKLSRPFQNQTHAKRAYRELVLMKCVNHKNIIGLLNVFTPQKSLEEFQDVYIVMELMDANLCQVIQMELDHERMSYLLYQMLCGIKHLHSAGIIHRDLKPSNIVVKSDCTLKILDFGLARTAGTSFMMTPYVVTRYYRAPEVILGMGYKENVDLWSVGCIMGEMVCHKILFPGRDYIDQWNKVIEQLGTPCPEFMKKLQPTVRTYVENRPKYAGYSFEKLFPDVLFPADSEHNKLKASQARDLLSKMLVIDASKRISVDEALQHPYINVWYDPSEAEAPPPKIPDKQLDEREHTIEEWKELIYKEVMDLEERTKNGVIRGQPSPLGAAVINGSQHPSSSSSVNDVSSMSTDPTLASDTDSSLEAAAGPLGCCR

[20] = molecular target: Bone morphogenetic protein receptor type-2 (Homo sapiens) (UniProt Q13873); experiment: Inhibition of wild-type human partial length BMPR2 (R179 to Q526 residues) expressed in HEK293 cells assessed as residual activity at 1000 nM after 30 mins by Kinomescan method relative to control; assay type: cell-based
[21] = molecular target: Mitogen-activated protein kinase 10 (Homo sapiens) (UniProt P53779); experiment: Inhibition of wild-type human partial length JNK3 (V28 to Q422 residues) expressed in HEK293 cells assessed as residual activity at 1000 nM after 30 mins by Kinomescan method relative to control; assay type: cell-based
Mitogen-activated protein kinase 10 (Homo sapiens), sequence (P53779 whole entry, the tested form may be a part): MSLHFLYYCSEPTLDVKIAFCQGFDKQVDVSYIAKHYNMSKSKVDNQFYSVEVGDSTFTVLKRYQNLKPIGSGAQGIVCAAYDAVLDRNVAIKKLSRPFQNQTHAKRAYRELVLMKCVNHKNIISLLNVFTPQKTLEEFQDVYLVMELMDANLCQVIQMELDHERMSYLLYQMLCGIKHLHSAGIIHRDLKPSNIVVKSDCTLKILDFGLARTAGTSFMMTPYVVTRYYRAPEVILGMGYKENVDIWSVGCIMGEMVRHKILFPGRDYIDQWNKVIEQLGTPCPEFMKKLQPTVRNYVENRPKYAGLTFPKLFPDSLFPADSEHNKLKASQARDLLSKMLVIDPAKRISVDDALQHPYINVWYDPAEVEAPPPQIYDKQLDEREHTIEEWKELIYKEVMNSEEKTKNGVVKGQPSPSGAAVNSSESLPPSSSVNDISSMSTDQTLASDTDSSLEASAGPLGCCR

Structure (SMILES): COc1cc(OC)c(Cl)c(N2Cc3cnc(Nc4ccc(F)cc4)nc3N(C3CCN(C(=O)/C=C/CN(C)C)CC3)C2=O)c1Cl
- Activity [1]: 78%
- Activity [2]: 100%
- Activity [3]: 100%
- Activity [4]: 100%
- Activity [5]: 89%
- Activity [6]: 100%
- Activity [7]: 100%
- Activity [8]: 100%
- Activity [9]: 90%
- Activity [10]: 98%
- Activity [11]: 100%
- Activity [12]: 89%
- Activity [13]: 99%
- Activity [14]: 100%
- Activity [15]: 96%
- Activity [16]: 100%
- Activity [17]: 100%
- Activity [18]: 100%
- Activity [19]: 87%
- Activity [20]: 96%
- Activity [21]: 100%
